Experimental data gathered from unrelated publications.
Lines come from different studies, so protocols differ.
Target: Dual specificity protein kinase CLK1 (CLK1, Homo sapiens, UniProt P49759)
Method: competition with immobilised ligand

Cc1c(C(=O)O)cc(-c2ccc(C3CCNCC3)cc2)c2ccc(-c3ccc(C(F)(F)F)cc3)cc12 — remaining binding (binding; 1 µM): 100%
Cc1cnc(Nc2ccc(C(=O)N3CCC(N4CCCC4)CC3)cc2)nc1-c1cc2ccccc2s1 — remaining binding (binding; 1 µM): 8.3%
c1cncc(-c2cccc(Nc3nccc(NC4CCCCC4)n3)c2)c1 — remaining binding (binding; 10 µM): 1.1%
O=C(c1ccc(Nc2ncc(Cl)c(-c3ccc(Cl)s3)n2)cc1)N1CCC(N2CCCC2)CC1 — remaining binding (binding; 1 µM): 3.9%
O=C(NCC1CCOCC1)c1n[nH]cc1NC(=O)c1c(F)cccc1F — remaining binding (binding; 1 µM): 30%
CNC(=O)c1ccccc1Nc1cc(Nc2ccc(N3CCOCC3)cc2OC)ncc1C(F)(F)F — remaining binding (binding; 1 µM): < 10%
CCN1CCN(Cc2ccc(C(=O)Nc3ccc(C)c(Oc4ccc5c(c4)CC(=O)N5)c3)cc2C(F)(F)F)CC1 — remaining binding (binding; 1 µM): 100%
CN([C@@H]1CCc2c(CC(=O)O)c3cc(S(C)(=O)=O)ccc3n2C1)S(=O)(=O)c1ccc(F)cc1 — remaining binding (cell-free assay; 1 µM): 100%
C[C@@H](c1ccc(-n2cnc3c(N)ncnc32)cc1)N1CCc2nn(C)c(Cc3ccccc3)c2C1=O — remaining binding (binding; 0.1 µM): 67%
CNC(=O)[C@@H]1CC[C@@H](n2c(-c3ccc4cnccc4c3)nc3ccc(C(=O)NCc4cccc(C(N)=O)c4)cc32)C1 — remaining binding (binding; 1 µM): 98%
Cc1cc(C)c(-n2ccn3nc(-c4cccnc4)cc23)cc1NC(=O)c1cc(C#N)cc(S(F)(F)(F)(F)F)c1 — remaining binding (cell-free assay; 0.1 µM): 96.2%
O=C(c1ccc(Nc2nccc(-c3cc4ccccc4s3)n2)cc1)N1CCC(N2CCCC2)CC1 — remaining binding (binding; 1 µM): 13%
COc1cc(-c2cn(C3CCc4ccccc4N(CC(F)(F)F)C3=O)nn2)ccc1-n1ccc(C)n1 (centres unmarked) — remaining binding (cell-free assay; 1 µM): 87%
COc1cnc(Nc2cccc(S(N)(=O)=O)c2)nc1N1CCN(c2ccccc2)C(=O)C1 — remaining binding (binding; 1 µM): 100%
